PAD4 FP inh = PAD4 (human) enzyme inhibition; Q9UM07; recombinant PAD4, RCA probe fluorescence polarization; inhibition, % at 6.36 µM; hit rate 0.41% among 330,000;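 active = percent inhibition above a cutoff equal to the mean of all tested compounds plus 3 SD, cut at about 15% in these data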;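 also: 0% = PAD4 with RCA probe and DMSO and 100% = probe without PAD4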
Apaf1 inhib = blocks human Apaf-1 apoptosome activity | O14727 | hit rate 0.71% among 330,000 | inhibition, % at 20 µM | reconstituted apoptosome caspase-3 activity, DEVD-Rh110 fluorescence; active = inhibition of at least 40% at 20 µM;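 also: plate controls were DMSO wells for no effect and DEVD-CHO caspase inhibitor wells for full effect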
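System: Apoptosome proteins | Medium: Hepes pH 7.5 with detergent and BSA | Also added: Cytochrome c trigger plus (Z-DEVD)2-Rh110 caspase-3 substrate | Incubation: 30 min compound preincubation, 50 min activation, room temperature | Detection: Rhodamine 110 fluorescence at Ex 480/Em 540 nm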
UCH37 DUB inh = inhibitors of human deubiquitinating enzyme UCH37; purified proteasome/UCH37, Ub-AMC cleavage fluorescence; Q9Y5K5; hit rate 0.33% among 330,000; inhibition, % (concentration not given with the values);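 active = mean inhibition over replicate wells above about 20%, limit read from the data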;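 also: 0% = compound-free wells with enzyme and 100% = wells lacking proteasome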
Target sequence (Q9Y5K5 whole entry, looked up): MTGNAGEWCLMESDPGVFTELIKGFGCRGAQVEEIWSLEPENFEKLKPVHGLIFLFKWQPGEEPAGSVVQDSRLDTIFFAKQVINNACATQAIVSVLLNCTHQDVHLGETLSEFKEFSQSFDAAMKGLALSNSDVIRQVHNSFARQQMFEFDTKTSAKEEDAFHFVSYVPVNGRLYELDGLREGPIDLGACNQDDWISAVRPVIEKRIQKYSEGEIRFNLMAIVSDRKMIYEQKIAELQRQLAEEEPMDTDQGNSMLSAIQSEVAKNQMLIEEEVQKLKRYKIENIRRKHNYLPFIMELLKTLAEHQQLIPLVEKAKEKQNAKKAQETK
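Material: Human UCH37 enzyme supplied as purified proteasome complex | Schedule: 30 min compound-proteasome preincubation then 25 min substrate reaction, room temperature | Detection: AMC fluorescence from Ub-AMC cleavage, excitation 355 nm, emission 460 nm | Benchmarks: Wells without proteasome as full block, compound-free enzyme plus substrate as uninhibited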
GSTO1 counter = counter-screen for RBBP9 inhibitors: inhibitors of human GSTO1; inhibition, % at 5.96 µM; recombinant GSTO1, activity-based probe fluorescence polarization; hit rate 1.1% among 300,000; P78417;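 active = inhibition above the campaign mean inhibition plus 3 SD, cut at about 35% in these data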;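 also: 0% = GSTO1-1 with DMSO and 100% = wells lacking GSTO1-1 enzyme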
Target sequence (P78417 whole entry, looked up): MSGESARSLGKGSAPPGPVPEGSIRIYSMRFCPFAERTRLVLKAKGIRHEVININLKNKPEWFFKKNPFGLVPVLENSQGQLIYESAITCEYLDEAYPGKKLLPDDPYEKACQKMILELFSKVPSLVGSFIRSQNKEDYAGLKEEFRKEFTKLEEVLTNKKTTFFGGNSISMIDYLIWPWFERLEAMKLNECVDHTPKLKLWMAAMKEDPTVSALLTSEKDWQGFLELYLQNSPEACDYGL
CTSL1 counter = counter-screen for PFM18AAP inhibitors: inhibitors of F. hepatica cathepsin L1 | recombinant F. hepatica cathepsin L1, Z-Leu-Arg-MCA fluorescence | inhibition, % at 5.96 µM | hit rate 0.49% among 300,000 | AID 1906;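 active = inhibition above the mean of all tested compounds plus 3 SD, set per screening campaign, cut at about 17% in these data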;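 also: 0% = plate median of test compound wells and 100% = 1 µM Z-Phe-Ala-diazomethylketone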
PP5 primary = PP5 (human) phosphatase inhibition; hit rate 0.18% among 320,000; AID 1987; purified PP5c, OMFP substrate fluorescence; inhibition, % at 6.7 µM; P53041;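 active = inhibition above the campaign's mean inhibition across all tested compounds plus 3 SD, cut at about 9.5% in these data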;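 also: 0% = DMSO only and 100% = 100 µM cantharidin control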
Apaf-1 inh conf2 = Apaf-1 inhibition, single-dose confirmed | shares compounds with Apaf1 inhib | AID 504614 | inhibition, % at 20 µM | reconstituted apoptosome, caspase-3 DEVD-Rh110 fluorescence | hit rate 25% among 1,800;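 active = mean inhibition of at least 40% at 20 µM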;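 also: plate controls were DMSO wells for no effect and DEVD-CHO caspase inhibitor control wells for full effect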
Rh110 interf inh = interferes with Rh110 fluorescence, flagging false Apaf-1 inhibitors | shares compounds with Apaf1 inhib | AID 504615 | 1,800 tested, under 10 active | Rh110 fluorescence interference, quenched caspase reaction | activation (fluorescence interference), % at 20 µM;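 active = signal rise of 40% or more at 20 µM, treated as a fluorescence artifact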
An asterisk follows results filed as active; ! = a repeat was not active. An excerpt weighted towards active compounds, which were near 2% of everything screened.

CN(C)CCCNC(=S)NCC(c1ccc(Cl)cc1Cl)c1c[nH]c2ccccc12 (configuration not stated) was read as PAD4 FP inh -0.6, Apaf1 inhib 41.2*, GSTO1 counter -2.6, CTSL1 counter 0.8, PP5 primary 5.9, Apaf-1 inh conf2 25.9 and Rh110 interf inh 12.5.
Screening CN(C)c1ccnc2c[cH-]cc12.[Fe].c1ccc(-[c-]2[c-](-c3ccccc3)[c-](-c3ccccc3)[c-](-c3ccccc3)[c-]2-c2ccccc2)cc1 (configuration not stated) returned PAD4 FP inh 6.0, Apaf1 inhib 47.2*!, UCH37 DUB inh -0.4, GSTO1 counter 8.1, CTSL1 counter -1.5, PP5 primary -0.5, Apaf-1 inh conf2 3.9 and Rh110 interf inh 5.4.
For Cn1c(=O)n(C)c2cc(/C=N/NC(=O)c3cc4cc(Br)ccc4o3)ccc21 the results were PAD4 FP inh -3.4, Apaf1 inhib 43.0*, GSTO1 counter 5.9, CTSL1 counter -3.0, PP5 primary -0.4, Apaf-1 inh conf2 10.5 and Rh110 interf inh -0.9.
For CCNc1nc(NC(C)C)nc(N(C#N)C(C)C(=O)N(C)C)n1 (configuration not stated) the results were PAD4 FP inh -1.9, Apaf1 inhib -9.0, UCH37 DUB inh 0.9, GSTO1 counter -7.6, CTSL1 counter -4.1 and PP5 primary 0.8.
For Oc1ccc(N=Nc2c(O)ccc3ccccc23)cc1 the results were PAD4 FP inh -8.4, Apaf1 inhib 17.7, UCH37 DUB inh 10.5, GSTO1 counter 13.9, CTSL1 counter 3.3 and PP5 primary 4.9.
Screening C[C@H](CO)N1C[C@H](C)[C@@H](CN(C)Cc2ccc(Cl)c(Cl)c2)Oc2c(NC(=O)Cc3ccccc3)cccc2C1=O returned PAD4 FP inh -9.1, Apaf1 inhib 43.6*, UCH37 DUB inh 2.8, Apaf-1 inh conf2 23.9 and Rh110 interf inh 2.2.
`CC1CCCN(C(=O)c2ccc3ncsc3c2)C1` (configuration not stated) gave Apaf1 inhib 6.2 and UCH37 DUB inh 3.6.
Screening O=C(O)C1OC(Oc2c(-c3ccc(O)c(O)c3)oc3cc(O)cc(O)c3c2=O)C(O)C(O)C1O (configuration not stated) returned PAD4 FP inh -3.8, Apaf1 inhib 4.3, UCH37 DUB inh 3.5, GSTO1 counter 33.7, CTSL1 counter 1.4 and PP5 primary 3.1.
CC(C)(C)OC(=O)N1CCC[C@H]1C(=O)NN=Cc1ccc2nccnc2c1 was read as UCH37 DUB inh 4.1.
For O=C(NN=C1CCc2ccccc21)c1ccccc1O the results were UCH37 DUB inh 13.5.
Screening Cc1cccc(-c2cc3c(nn2)-c2ccccc2C3=O)c1 returned PAD4 FP inh -15.0, Apaf1 inhib 91.1*, UCH37 DUB inh 4.5, GSTO1 counter 23.4, CTSL1 counter 3.4, PP5 primary 2.5, Apaf-1 inh conf2 12.6 and Rh110 interf inh 10.5.
Screening Cc1ccc(C=Nn2c(C)nnc2C)cc1 returned UCH37 DUB inh 0.2.
Screening CCC1C(=O)N=C(SCC(=O)Nc2nc3ccccc3s2)NC1=O (configuration not stated) returned PAD4 FP inh -0.7, Apaf1 inhib 69.6*, UCH37 DUB inh 8.7, GSTO1 counter -0.4, CTSL1 counter -3.2, PP5 primary 0.2, Apaf-1 inh conf2 2.0 and Rh110 interf inh 8.8.
Screening Cn1c(=O)c2[nH]c(=O)cnc2n(C)c1=S returned PAD4 FP inh 1.1, Apaf1 inhib 56.3*, UCH37 DUB inh -5.8, GSTO1 counter 1.5, CTSL1 counter 4.0, PP5 primary -0.7, Apaf-1 inh conf2 8.6 and Rh110 interf inh 1.7.
`Cc1ccc(Oc2nc(CN3CCOCC3)nc3sc4c(c23)CCC(C)C4)cc1` (configuration not stated) gave PAD4 FP inh -7.2, Apaf1 inhib 40.5*, UCH37 DUB inh 0.2, GSTO1 counter 1.1, CTSL1 counter 6.2, PP5 primary -6.9, Apaf-1 inh conf2 21.1 and Rh110 interf inh 13.7.
Screening O=C(CNC(=O)c1ccc(F)cc1)NN=Cc1cn[nH]c1-c1ccccc1 returned UCH37 DUB inh 4.8.
Screening COc1ccc(CN(C(C)=O)c2ccccc2C(=O)O)cc1 returned PAD4 FP inh 2.6, Apaf1 inhib -21.4, UCH37 DUB inh 3.7, GSTO1 counter 2.9, CTSL1 counter 0.0 and PP5 primary 1.6.
Cc1ccc(O)c(CNc2cccc3cccnc23)c1 was read as PAD4 FP inh -5.1, Apaf1 inhib 93.4*, UCH37 DUB inh 2.0, GSTO1 counter 20.8, CTSL1 counter -3.7, PP5 primary 2.1, Apaf-1 inh conf2 37.6 and Rh110 interf inh 4.1.
CC(=O)Nc1ccc(C=NNS(=O)(=O)c2cc(C)ccc2C)cc1 was read as UCH37 DUB inh 4.9.
COc1cccc(CNc2cccc3cccnc23)c1O was read as PAD4 FP inh -3.3, Apaf1 inhib 71.5*, UCH37 DUB inh 4.1, GSTO1 counter 25.7, CTSL1 counter -2.8, PP5 primary 3.7, Apaf-1 inh conf2 14.3 and Rh110 interf inh -7.0.
O=C(NN=Cc1c[nH]c2ccccc12)c1sc2ccccc2c1Cl was read as UCH37 DUB inh 1.7.
`Oc1cccc2c(NC(=S)Nc3ccc(SC(F)F)cc3)cccc12` gave PAD4 FP inh -2.1, Apaf1 inhib 53.2*, UCH37 DUB inh 2.7, GSTO1 counter 3.3, CTSL1 counter 0.6, PP5 primary 2.7, Apaf-1 inh conf2 12.4 and Rh110 interf inh 0.5.
`O=C1C(Cl)=C(NCCCN2CCOCC2)C(=O)c2ccccc21` gave UCH37 DUB inh 17.4.
Screening COC1=C(Nc2ccccc2OC)C(=O)c2ccccc2C1=O returned PAD4 FP inh -5.3, Apaf1 inhib 54.5*, UCH37 DUB inh 8.0, GSTO1 counter 10.2, CTSL1 counter -5.5, PP5 primary 1.0, Apaf-1 inh conf2 14.1 and Rh110 interf inh 11.2.
Cc1cc(C)nc(N=C(N)N2CCCCCC2)n1 was read as UCH37 DUB inh -2.4.
